Experimental data from paper PMC3594046 (Bioorganic & medicinal chemistry letters, 2013).

What was measured:
[1] = target: T1, TRβ-LBD / SRC2-2 peptide interaction (Homo sapiens, UniProt P10828); assay: Fluorescence polarization; format: binding
T1 sequence (P10828 217-461 limits assumed): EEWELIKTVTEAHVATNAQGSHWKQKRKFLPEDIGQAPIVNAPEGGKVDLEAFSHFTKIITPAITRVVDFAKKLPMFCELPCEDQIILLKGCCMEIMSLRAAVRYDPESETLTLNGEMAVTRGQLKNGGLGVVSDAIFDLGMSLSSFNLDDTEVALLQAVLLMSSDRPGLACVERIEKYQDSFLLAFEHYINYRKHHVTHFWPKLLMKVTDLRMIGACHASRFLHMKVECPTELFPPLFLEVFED
Outline: (§1)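 Fluorescence polarization competition assays: TRβ-LBD with Texas Red-labelled SRC2-2 peptide, and VDR with SRC2-3 peptide. Test compounds were 3-fold serially diluted in DMSO from a 10,000 μM top concentration and pin-transferred into the assay solutions. Each run was in triplicate and repeated twice, giving 6 replicates. EC50 is reported as the mean with standard deviation.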

TRα / SRC2-2 interaction = target: T2, TRα / SRC2-2 interaction (Homo sapiens, UniProt P10827); assay: FP competition assay, TRα-coactivator; format: binding; conditions: in words
T2 sequence (P10827 1-410 isoform P10827-2): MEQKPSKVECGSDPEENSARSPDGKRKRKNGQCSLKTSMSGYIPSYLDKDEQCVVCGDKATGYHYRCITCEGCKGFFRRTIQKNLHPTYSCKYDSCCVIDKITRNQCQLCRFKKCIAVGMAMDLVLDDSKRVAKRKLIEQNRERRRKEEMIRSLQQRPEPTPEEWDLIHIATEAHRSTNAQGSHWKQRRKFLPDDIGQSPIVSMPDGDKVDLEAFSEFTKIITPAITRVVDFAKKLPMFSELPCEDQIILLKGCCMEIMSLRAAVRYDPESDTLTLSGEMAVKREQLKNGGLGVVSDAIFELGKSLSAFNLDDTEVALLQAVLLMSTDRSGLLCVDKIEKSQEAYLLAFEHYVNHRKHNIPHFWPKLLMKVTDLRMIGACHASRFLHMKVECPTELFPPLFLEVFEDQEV

[2] = test system: PEPCK gene transcription (TR-responsive) in HepG2 cells; assay: RT-PCR of T3-induced PEPCK transcription in HepG2 cells; format: cell-based; conditions: HepG2, co-treated with T3 (100 nM) and compound (1 μM and 100 nM), 24 h
Outline: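 HepG2 cells were co-treated for 24 h with T3 (100 nM) and test compound at 1 μM or 100 nM. Controls were a T3 ligand antagonist and a known coactivator antagonist. mRNA was isolated and converted to cDNA, and diluted cDNA was used for real-time PCR of PEPCK. Fold induction was calculated by the ΔΔCt method, with two independent experiments in triplicate and standard errors.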

[3] = target: T3, vitamin D receptor (VDR) / SRC2-3 interaction (Homo sapiens, UniProt P11473); assay: FP competition assay, VDR-SRC2-3 interaction; format: binding
T3 sequence (P11473 1-427): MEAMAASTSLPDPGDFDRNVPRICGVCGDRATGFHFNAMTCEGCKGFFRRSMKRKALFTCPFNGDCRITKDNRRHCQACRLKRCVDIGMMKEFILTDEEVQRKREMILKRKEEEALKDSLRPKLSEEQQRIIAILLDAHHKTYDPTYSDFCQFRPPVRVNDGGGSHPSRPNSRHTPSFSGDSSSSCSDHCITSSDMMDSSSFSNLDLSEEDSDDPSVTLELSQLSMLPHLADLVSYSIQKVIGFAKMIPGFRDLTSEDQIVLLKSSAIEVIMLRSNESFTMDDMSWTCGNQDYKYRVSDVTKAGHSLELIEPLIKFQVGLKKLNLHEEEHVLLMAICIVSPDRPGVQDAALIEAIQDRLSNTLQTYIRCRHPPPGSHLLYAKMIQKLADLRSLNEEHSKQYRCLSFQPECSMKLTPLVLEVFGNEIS
Outline: as §1

CS(=O)(=O)c1ccc(C(=O)NCC(=O)NC23CC4CC(CC(C4)C2)C3)cc1[N+](=O)[O-] [3{1,1}]
EC50 [1]: 16 µM

CCCN(C(=O)CNC(=O)c1ccc(S(C)(=O)=O)c([N+](=O)[O-])c1)c1ccccc1 [3{1,12}]
EC50 [1]: 6.6 µM

CS(=O)(=O)c1ccc(C(=O)NCC(=O)N(Cc2ccccc2)c2ccccc2)cc1[N+](=O)[O-] [3{1,13}]
TRα-COA antagonism compared with TRβ (TRα / SRC2-2 interaction): slightly more potency against TRα

CS(=O)(=O)c1ccc(C(=O)NCC(=O)N(Cc2ccccc2)Cc2ccccc2)cc1[N+](=O)[O-] [3{1,18}]
EC50 [1]: 3.6 µM
TRα-COA antagonism compared with TRβ (TRα / SRC2-2 interaction): slightly more potency against TRα
Transcription of the PEPCK gene [2]: inhibited by the MSNBA 3{1,18} in dose-dependent manner

CN(C(=O)CNC(=O)c1ccc(S(C)(=O)=O)c([N+](=O)[O-])c1)c1ccccc1 [3{1, 11}]
EC50 [1]: 5.8 µM

CS(=O)(=O)c1ccc(C(=O)NCCCC(=O)NC23CC4CC(CC(C4)C2)C3)cc1[N+](=O)[O-] [3{3,1}]
EC50 [1]: 11 µM

CS(=O)(=O)c1ccc(C(=O)NCCCC(=O)N2CCN(c3ccc(C(F)(F)F)cc3)CC2)cc1[N+](=O)[O-] [3{3,24}]
Activity against TR-SRC interaction ([1]; FP assay, in words): inactive
EC50 [3]: 7 µM

CN(CC(=O)NC12CC3CC(CC(C3)C1)C2)C(=O)c1ccc(S(C)(=O)=O)c([N+](=O)[O-])c1 [3{4,1}]
EC50 [1]: > 60 µM

CCCN(C(=O)CN(C)C(=O)c1ccc(S(C)(=O)=O)c([N+](=O)[O-])c1)c1ccccc1 [{4,12}]
EC50 [1]: > 60 µM

CN(CC(=O)N(Cc1ccccc1)Cc1ccccc1)C(=O)c1ccc(S(C)(=O)=O)c([N+](=O)[O-])c1 [{4, 18}]
EC50 [1]: > 60 µM
